{"source": "ChEMBL document CHEMBL1155462", "about": "“Structure-activity relationship for thiohydantoin androgen receptor antagonists for castration-resistant prostate cancer (CRPC)” (J Med Chem, 2010)", "key": {"[1]": {"target": "T1, Androgen receptor (Rattus norvegicus) (UniProt P15207)", "T1 sequence (whole entry)": "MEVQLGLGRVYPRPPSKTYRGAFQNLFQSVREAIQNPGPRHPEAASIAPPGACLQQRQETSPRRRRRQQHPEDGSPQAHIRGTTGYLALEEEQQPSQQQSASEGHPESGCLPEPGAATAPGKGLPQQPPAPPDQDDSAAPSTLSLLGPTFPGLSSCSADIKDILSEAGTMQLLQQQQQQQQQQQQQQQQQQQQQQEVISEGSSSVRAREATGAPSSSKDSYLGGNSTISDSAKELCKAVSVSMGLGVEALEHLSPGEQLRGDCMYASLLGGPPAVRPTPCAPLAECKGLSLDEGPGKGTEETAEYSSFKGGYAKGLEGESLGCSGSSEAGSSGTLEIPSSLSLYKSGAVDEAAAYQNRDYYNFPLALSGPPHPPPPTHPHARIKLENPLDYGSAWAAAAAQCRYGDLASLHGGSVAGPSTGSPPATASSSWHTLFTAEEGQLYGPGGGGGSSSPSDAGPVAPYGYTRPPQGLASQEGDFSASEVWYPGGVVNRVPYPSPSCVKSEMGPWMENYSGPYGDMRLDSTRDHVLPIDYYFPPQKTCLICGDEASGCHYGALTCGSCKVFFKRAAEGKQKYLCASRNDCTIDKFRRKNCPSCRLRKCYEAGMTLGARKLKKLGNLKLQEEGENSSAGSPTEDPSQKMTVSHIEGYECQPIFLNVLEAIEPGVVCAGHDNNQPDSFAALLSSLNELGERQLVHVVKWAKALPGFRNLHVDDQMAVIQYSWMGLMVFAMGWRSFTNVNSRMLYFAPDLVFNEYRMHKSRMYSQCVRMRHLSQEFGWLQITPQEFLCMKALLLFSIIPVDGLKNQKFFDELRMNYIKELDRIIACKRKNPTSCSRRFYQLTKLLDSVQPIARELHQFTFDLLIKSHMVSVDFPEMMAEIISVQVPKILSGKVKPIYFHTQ", "experiment": "Antagonist activity at androgen receptor in rat prostate gland at 1.25 to 10 uM by luciferase reporter gene assay", "format": "functional, tissue-based"}, "[2]": {"system": "LNCaP", "experiment": "Inhibition of prostate specific antigen expression in human LNCAP cells at 0.625 to 20 uM in presence of fetal bovine serum", "format": "functional, cell-based"}, "[3]": {"system": "LNCaP", "experiment": "Inhibition of prostate specific antigen secretion in human LNCAP cells expressing androgen receptor at 1.25 to 10 uM in presence of charcoal stripped serum", "format": "functional, cell-based", "procedure,_shortened": "(§1)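 LNCaP/AR cells were made by viral infection with an AR cDNA to express 3–5 fold higher AR levels, mimicking CRPC. They were assayed in charcoal-stripped serum to mimic androgen depletion. Read-out was PSA level, with DMSO as the vehicle.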"}, "[4]": {"system": "LNCaP", "experiment": "Inhibition of prostate specific antigen expression in human LNCAP cells at 0.625 to 5 uM in presence of fetal bovine serum", "format": "functional, cell-based"}, "[5]": {"system": "LAPC4", "experiment": "Antitumor activity against human castration and bicalutamide-resistant LAPC4 cells xenografted in SCID mouse assessed as change in tumor volume at 10 mg/kg measured up to 20 days", "format": "functional, organism-based", "parameters": "dose 10 mg/kg"}, "[6]": {"system": "LAPC4", "experiment": "Antitumor activity against human castration and bicalutamide-resistant LAPC4 cells xenografted in SCID mouse assessed as change in tumor volume measured up to 50 days", "format": "functional"}, "[7]": {"system": "LNCaP", "experiment": "Inhibition of prostate specific antigen expression in human LNCAP cells in presence of fetal bovine serum", "format": "functional, cell-based"}, "[8]": {"system": "LNCaP", "experiment": "Inhibition of prostate specific antigen expression in human LNCAP cells at 1.25 to 10 uM in presence of fetal bovine serum", "format": "functional, cell-based"}, "[9]": {"target": "T1, Androgen receptor (Rattus norvegicus)", "experiment": "Antagonist activity at androgen receptor in rat prostate gland at 0.625 to 20 uM by luciferase reporter gene assay", "format": "functional, tissue-based"}, "[10]": {"system": "LNCaP", "experiment": "Inhibition of prostate specific antigen expression in human LNCAP cells at 100 to 1000 nM in presence of fetal bovine serum", "format": "functional, cell-based"}, "[11]": {"system": "LNCaP", "experiment": "Inhibition of prostate specific antigen secretion in human LNCAP cells expressing androgen receptor in presence of charcoal stripped serum", "format": "functional, cell-based", "procedure,_shortened": "as §1"}, "[12]": {"system": "Serum", "experiment": "Drug level in SCID mouse serum at 10 mg/kg, iv", "format": "ADME, organism-based", "parameters": "dose 10 mg/kg, route intravenous", "conditions": "in vivo, read-out: Drug uptake"}, "[13]": {"system": "LNCaP", "experiment": "Antitumor activity against human castration-resistant LNCAP cells expressing androgen receptor xenografted in SCID mouse assessed as change in tumor size at 10 mg/kg qd for 31 days", "format": "functional, organism-based", "parameters": "dose 10 mg/kg", "procedure,_shortened": "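AR-overexpressing LNCaP cells were injected subcutaneously into the flanks of castrated SCID mice. Once tumors reached about 100–200 cubic mm, mice were randomized into groups of six. Vehicle or compound was given orally every day, and tumor volume change was followed.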"}, "[14]": {"system": "LNCaP", "experiment": "Inhibition of prostate specific antigen secretion in human LNCAP cells expressing androgen receptor at 100 to 1000 nM in presence of charcoal stripped serum", "format": "functional, cell-based", "procedure,_shortened": "as §1"}, "[15]": {"system": "LNCaP", "experiment": "Cytostatic activity against human castration-resistant LNCAP cells expressing androgen receptor xenografted in SCID mouse assessed as change in tumor size at 50 mg/kg qd measured up to 18 days", "format": "functional, organism-based", "parameters": "dose 50 mg/kg"}, "[16]": {"system": "LNCaP", "experiment": "Cytostatic activity against human castration-resistant LNCAP cells expressing androgen receptor xenografted in SCID mouse assessed as change in tumor size at 10 mg/kg qd measured up to 18 days", "format": "functional, organism-based", "parameters": "dose 10 mg/kg"}}, "note": "Calls of active or inactive are those of the source. The rule behind the calls is not given here.", "data": [{"compound": "Cc1ccc(N2C(=S)N(c3ccc(C#N)c(C(F)(F)F)c3)C(=O)C23CCC3)cc1", "values": [{"measurement": "Activity", "setting": "[1]", "value": "Active"}, {"measurement": "Activity", "setting": "[2]", "value": "Active"}, {"measurement": "inhibition", "setting": "[3]", "value": "Active"}, {"measurement": "Activity", "setting": "[4]", "value": "Active"}, {"measurement": "Activity", "setting": "[5]", "value": "Active"}, {"measurement": "Activity", "setting": "[6]", "value": "Dose-dependent effect"}, {"measurement": "IC50", "setting": "[7]", "value": 124, "unit": "nM"}, {"measurement": "Activity", "setting": "[8]", "value": "Active"}]}, {"compound": "Cc1ccc(N2C(=S)N(c3ccc(C#N)c(C(F)(F)F)c3)C(=O)C2(C)C)cc1", "values": [{"measurement": "Activity", "setting": "[1]", "value": "Active"}, {"measurement": "Activity", "setting": "[2]", "value": "Active"}, {"measurement": "Activity", "setting": "[4]", "value": "Active"}, {"measurement": "Activity", "setting": "[5]", "value": "Active"}, {"measurement": "Activity", "setting": "[8]", "value": "Active"}, {"measurement": "Activity", "setting": "[9]", "value": "inactive"}]}, {"compound": "CNC(=O)CCCc1ccc(N2C(=S)N(c3ccc(C#N)c(C(F)(F)F)c3)C(=O)C23CCC3)cc1", "values": [{"measurement": "Activity", "setting": "[10]", "value": "Active"}, {"measurement": "IC50", "setting": "[11]", "value": 92, "unit": "nM"}, {"measurement": "concentration", "setting": "[12]", "value": 390, "unit": "µM"}, {"measurement": "inhibition", "setting": "[3]", "value": "Active"}, {"measurement": "IC50", "setting": "[7]", "value": 92, "unit": "nM"}]}, {"compound": "CC(O)(CS(=O)(=O)c1ccc(F)cc1)C(=O)Nc1ccc(C#N)c(C(F)(F)F)c1", "note": "(stereo not drawn) [BICALUTAMIDE]", "values": [{"measurement": "concentration", "setting": "[12]", "value": 10000, "unit": "µM"}, {"measurement": "inhibition", "setting": "[3]", "value": "inactive"}]}, {"compound": "CNC(=O)c1ccc(N2C(=S)N(c3ccc(C#N)c(C(F)(F)F)c3)C(=O)C23CCC3)cc1F", "values": [{"measurement": "Activity", "setting": "[13]", "value": "Active"}, {"measurement": "Activity", "setting": "[10]", "value": "Active"}, {"measurement": "Activity", "setting": "[14]", "value": "Active"}, {"measurement": "inhibition", "setting": "[11]", "value": "Dose-dependent effect"}, {"measurement": "Activity", "setting": "[15]", "value": "Active"}, {"measurement": "concentration", "setting": "[12]", "value": 9900, "unit": "µM"}, {"measurement": "Activity", "setting": "[16]", "value": "Active"}]}]}
